Results as given in ChEMBL document CHEMBL5338743, “Identification of a Selective SCoR2 Inhibitor That Protects Against Acute Kidney Injury” (J Med Chem, 2023).
Calls of active or inactive are those of the source. No cut-off for these calls is given here.

What was measured:
Mus musculus [1] = experiment: Protection against ischemia/reperfusion induced acute kidney injury in mouse assessed as reduction in serum creatinine level at 120 mg/kg, ip pretreated for 18 hrs followed by kidney injury surgery and measured after 24 hrs; type: functional, organism-based; conditions: time 42.0 hrs
Summary of the method: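 Male mice (9–11 weeks, 25–28 g) given i.p. dose 18 h before ischemia–reperfusion AKI surgery under isoflurane; serum taken 24 h after reperfusion. Creatinine and BUN measured by a clinical laboratory; DMSO-treated controls.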

[2] = In vivo inhibition of SCoR2 in ischemia/reperfusion induced acute kidney injury mouse model assessed as reduction in SNO-CoA metabolic activity in kidneys at 120 mg/kg, ip pretreated for 18 hrs followed by kidney injury surgery and measured after 24 hrs relative to control; type: functional; conditions: time 42 hrs
Summary of the method: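 Male mice (9–11 weeks, 25–28 g) dosed i.p. 18 h before renal ischemia–reperfusion surgery under isoflurane; kidneys taken 24 h after reperfusion. Kidney lysate SNO-CoA reductase activity measured with 200 μM SNO-CoA, 100 μM NADPH, 2 min, triplicate assays; DMSO-treated controls.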

Mus musculus [3] = experiment: Protection against ischemia/reperfusion induced acute kidney injury in mouse assessed as increase in SNO-PKM2 level in kidney at 120 mg/kg, ip pretreated for 18 hrs followed by kidney injury surgery and measured after 24 hrs by Western blot analysis; type: functional, organism-based; conditions: time 42.0 hrs
Summary of the method: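 Kidneys from sham or I/R mice (120 mg/kg i.p. or DMSO) homogenized in HEN buffer with MMTS, then SDS/MMTS blocking at 50°C for 20 min and acetone-precipitated. 2 mg lysate captured on thiopropyl-Sepharose with 50 mM ascorbate, 4 h in the dark; no-ascorbate controls. PKM2 detected by western blot and normalized to input PKM2, n=3.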

[4] = Renal toxicity in mouse assessed as effect on anatomy of medulla at 120 mg/kg, ip treated for 18 hrs under basal conditions by H and E staining based analysis; type: organism-based; conditions: in vivo
Summary of the method: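 Sham-operated mice given 120 mg/kg i.p. or vehicle; kidney cortex and medulla examined by H&E staining.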

[5] = Drug uptake in mouse serum at 120 mg/kg body weight, ip measured at 24 hrs post injection by HPLC/mass spectrometry analysis; type: ADME, organism-based; conditions: in vivo
Summary of the method: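 Serum collected 24 h after i.p. injection; compound level measured by HPLC/mass spectrometry.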

Mus musculus [6] = experiment: In vivo inhibition of SCoR2 in C57BL/6J mouse assessed as reduction in SNO-CoA metabolic activity in heart at 120 mg/kg body weight, ip administered as single dose into abdomen measured after 18 hrs; type: functional, organism-based
Summary of the method: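 Single i.p. injection into the mouse abdomen, DMSO vehicle; organs collected 18 h later. Tissues homogenized in 50 mM phosphate pH 7.0, 150 mM NaCl, EDTA/DTPA, then clarified; lysate started reactions with 200 μM SNO-CoA and 100 μM NADPH, 2 min, NADPH loss monitored, in triplicate. Compared with vehicle and SCoR2−/− kidneys.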

[7] = molecular target: T1, Aldo-keto reductase family 1 member A1 (Homo sapiens) (UniProt P14550); experiment: Binding affinity to C-terminal 6His-tagged human recombinant SCoR2 AKR1A1 expressed in Escherichia coli BL21-CodonPlus competent cells assessed as thermal stability by measuring melting temperature at +/- 250 uM preincubated for 15 mins with NADP+ followed by compound addition and measured after 30 mins by SYPRO orange dye based DSF analysis (reference value: 51.4 degreeC)
T1 sequence (whole entry): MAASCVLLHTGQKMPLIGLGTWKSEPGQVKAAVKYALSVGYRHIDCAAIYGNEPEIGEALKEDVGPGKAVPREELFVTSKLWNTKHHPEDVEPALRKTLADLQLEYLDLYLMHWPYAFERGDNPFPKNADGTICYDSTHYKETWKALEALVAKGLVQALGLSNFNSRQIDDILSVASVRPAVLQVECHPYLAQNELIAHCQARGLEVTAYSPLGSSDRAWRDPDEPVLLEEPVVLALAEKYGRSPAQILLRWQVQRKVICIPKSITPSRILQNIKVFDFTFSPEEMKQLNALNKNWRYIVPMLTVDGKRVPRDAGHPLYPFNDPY
Summary of the method: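 5 μM protein with or without 250 μM NADPH or NADP⁺ and 250 μM inhibitor; cofactor preincubated 15 min, then inhibitor 30 min at room temperature. 10X SYPRO Orange added; temperature ramped 25–70°C in 0.3°C steps. DMSO-matched controls (1%); duplicates.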

For O=C1NC(=O)C2(N1)c1ccccc1-c1ccc(C3CC3)cc12 (configuration not stated), the Activity (Mus musculus [1]) was “Active”, the inhibition in vivo at 120 mg/kg [2] was 80% and the Activity (Mus musculus [3]) was “Active”. For the same compound, the Activity [4] was “Non-Toxic”, the Drug uptake [5] was “Active” and the inhibition (Mus musculus [6]) was “Active”. The Tm [7] was 54.4 °C.
